In ChEMBL document CHEMBL1134284, “The biological effects of structural variation at the meta position of the aromatic rings and at the end of the alkenyl chain in the alkenyldiarylmethane series of non-nucleoside reverse transcriptase inhibitors” (J Med Chem, 2001):

Key:
[1] = biological target: Human immunodeficiency virus type 1 reverse transcriptase (Human immunodeficiency virus 1, UniProt Q72547); test: Inhibitory activity against HIV-1 Reverse Transcriptase with rCdG as the template primer
Procedure, shortened: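 Cell-free assay with purified recombinant HIV-1 RT (p66/p51 dimer). Activity measured as [32P]GTP incorporation into the poly(rC)/oligo(dG) homopolymer template/primer. IC50 is reported as inhibition of enzyme activity.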

CEM-SS [2] = test: Inhibitory concentration for cytopathicity of HIV-1RF in CEM-SS cells; Not active; assay type: functional, cell-based, Homo sapiens
Procedure, shortened: (§1)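 CEM-SS cells kept in RPMI 1640 with 10% heat-inactivated FBS, 2 mM glutamine, penicillin/streptomycin. Microtiter assay with cytopathic HIV-1 RF, or mock infection for toxicity. Viability read by MTS/phenazine ethosulfate reduction (absorbance 490 nm) 6 days after infection. […] Triplicate.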

CEM-SS [3] = test: Concentration required for cytotoxicity against mock infected CEM-SS cells; assay type: functional; settings: Homo sapiens; procedure, shortened: as §1
CCRF-CEM [4] = test: Antiviral activity against site directed 4X AZT resistant isolate HIV-1 L100I in CEM cells; assay type: functional, cell-based, Homo sapiens
Procedure, shortened: (§2)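 CEM-SS cells infected with low-cytopathicity site-directed RT-mutant NL4-3 clones (A98G, L74V, 4XAZT = D67N/K70R/T215Y/K219Q, 4XAZT/L100I). Replication was quantified by p24 ELISA rather than cytoprotection. […] Triplicate, variation of mean about 10%.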

[5] = Antiviral activity against subtype isolate O strain in PBLs (peripheral blood lymphocytes); assay type: functional, cell-based, Homo sapiens
Procedure, shortened: (§3)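 PBMCs isolated from hepatitis- and HIV-seronegative donors by Ficoll-Hypaque gradient and stimulated 3 days with phytohemagglutinin/IL-2. Infected with pediatric low-passage clinical isolates or NIAID subtype isolates, in RPMI 1640 with 10% FBS, 2 mM glutamine, penicillin/streptomycin. Replication read as supernatant reverse transcriptase activity. […] Run in triplicate, with AZT as positive control.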

CCRF-CEM [6] = test: Antiviral activity against site directed resistant isolate HIV-1 K101E in CEM cells; assay type: functional, cell-based, Homo sapiens
[7] = Antiviral activity against TEKI virus strain in PBLs (peripheral blood lymphocytes); assay type: functional, cell-based; settings: Homo sapiens; procedure, shortened: as §3
[8] = test system: Human immunodeficiency virus type 1 (RF/HAT ISOLATE); test: Inhibitory concentration for cytopathicity of HIV-1RF in CEM-SS cells; assay type: functional, organism-based; settings: Human immunodeficiency virus 1, RF; procedure, shortened: as §1
CCRF-CEM [9] = test: Antiviral activity against site directed resistant isolate HIV-1 Y188C in CEM cells; assay type: functional, cell-based, Homo sapiens
Procedure, shortened: (§4)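 CEM-SS cells in RPMI 1640 with 10% heat-inactivated FBS were infected with NL4-3 molecular clones carrying site-directed RT mutations. Cytoprotection from virus-induced syncytial killing was read by MTS/phenazine ethosulfate reduction (A490) 6 days after infection. […] Triplicate, variation of mean about 10%.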

[10] = Antiviral activity against subtype isolate G strain in PBLs (peripheral blood lymphocytes); assay type: functional, cell-based; settings: Homo sapiens; procedure, shortened: as §3
CCRF-CEM [11] = test: Antiviral activity against site directed resistant isolate HIV-1 L74V in CEM cells; assay type: functional, cell-based, Homo sapiens; procedure, shortened: as §2
[12] = Antiviral activity against subtype isolate A strain in PBLs (peripheral blood lymphocytes); assay type: functional, cell-based; settings: Homo sapiens; procedure, shortened: as §3
CCRF-CEM [13] = test: Antiviral activity against site directed resistant isolate HIV-1 K103N in CEM cells; assay type: functional, cell-based, Homo sapiens; procedure, shortened: as §4
[14] = Antiviral activity against ROJO virus strain in PBLs (peripheral blood lymphocytes); assay type: functional, cell-based; settings: Homo sapiens; procedure, shortened: as §3
[15] = Antiviral activity against SLKA virus strain in PBLs (peripheral blood lymphocytes); assay type: functional, cell-based; settings: Homo sapiens; procedure, shortened: as §3
CCRF-CEM [16] = test: Antiviral activity against site directed resistant isolate HIV-1 V179D in CEM cells; assay type: functional, cell-based, Homo sapiens; procedure, shortened: as §4
CCRF-CEM [17] = test: Antiviral activity against site directed resistant isolate HIV-1 Y181C in CEM cells; assay type: functional, cell-based, Homo sapiens; procedure, shortened: as §4
CCRF-CEM [18] = test: Antiviral activity against site directed resistant isolate HIV-1 L100I in CEM cells; assay type: functional, cell-based, Homo sapiens; procedure, shortened: as §4
[19] = Antiviral activity against Ba-L monocyte tropic isolate strain in monocyte; assay type: functional; settings: Homo sapiens
Procedure, shortened: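 Monocytes isolated from hepatitis- and HIV-seronegative donors by Ficoll-Hypaque gradient, cultured 6 days into macrophages, then infected with Ba-L. Medium RPMI 1640 with 10% FBS, 2 mM glutamine, penicillin/streptomycin. Replication read as p24 antigen by ELISA 6 days postinfection. […] Run in triplicate, with AZT as positive control.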

[20] = Antiviral activity against subtype isolate F strain in PBLs (peripheral blood lymphocytes); assay type: functional, cell-based, Homo sapiens; procedure, shortened: as §3
CCRF-CEM [21] = test: Antiviral activity against site directed wild-type enzyme isolate HIV-1 NL4-3WT in CEM cells; assay type: functional, cell-based; settings: Homo sapiens
Procedure, shortened: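 Wild-type NL4-3 in CEM-SS cells, measured both by MTS cytoprotection 6 days after infection and by p24 ELISA. The IC50 is the mean of the two methods' values.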

[22] = Antiviral activity against subtype isolate D strain in PBLs (peripheral blood lymphocytes); assay type: functional, cell-based; settings: Homo sapiens; procedure, shortened: as §3
[23] = Antiviral activity against subtype isolate C strain in PBLs (peripheral blood lymphocytes); assay type: functional, cell-based; settings: Homo sapiens; procedure, shortened: as §3
[24] = Antiviral activity against subtype isolate B strain in PBLs (peripheral blood lymphocytes); assay type: functional, cell-based, Homo sapiens; procedure, shortened: as §3
CCRF-CEM [25] = test: Antiviral activity against site directed 4X AZT resistant isolate HIV-1 in CEM cells; assay type: functional, cell-based, Homo sapiens; settings: Homo sapiens, CCRF-CEM
[26] = Antiviral activity against WEJO virus strain in PBLs (peripheral blood lymphocytes); assay type: functional, cell-based; settings: Homo sapiens; procedure, shortened: as §3
[27] = Antiviral activity against multi drug resistant MDR 769 strain in PBLs (peripheral blood lymphocytes); assay type: functional, cell-based; settings: Homo sapiens
Procedure, shortened: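 PBMC from hepatitis- and HIV-seronegative donors isolated by Ficoll-Hypaque gradient and stimulated 3 days with phytohemagglutinin/IL-2 before infection. Medium RPMI 1640 with 10% FBS, 2 mM glutamine, penicillin/streptomycin. Replication read as supernatant reverse transcriptase activity. […] Run in triplicate, SD within triplicate under 10%; AZT positive control.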

CCRF-CEM [28] = test: Antiviral activity against site directed resistant isolate HIV-1 V106A in CEM cells; assay type: functional, cell-based, Homo sapiens; procedure, shortened: as §4
[29] = Ratio of CC50/EC50 was determined; assay type: cell-based; settings: human, CEM-SS cells; read-out: TI
Procedure, shortened: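 HIV-1 RF–infected CEM-SS cells (RPMI 1640, 10% heat-inactivated FBS, 2 mM glutamine, penicillin/streptomycin), plus mock-infected CEM-SS in parallel. Cell killing and viability were read by MTS/phenazine ethosulfate reduction at 490 nm 6 days after infection. […] Index = CC50 ÷ EC50. Triplicate tests.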

[30] = Antiviral activity against subtype isolate E strain in PBLs (peripheral blood lymphocytes); assay type: functional, cell-based; settings: Homo sapiens
CCRF-CEM [31] = test: Antiviral activity against site directed resistant isolates in HIV-1 A98G CEM cells; assay type: functional, cell-based, Homo sapiens; procedure, shortened: as §2

SMILES | IC50 [1] [nM] | EC50 (CEM-SS [2]) | CC50 (CEM-SS [3]) [nM] | IC50 (CCRF-CEM [4]) [nM] | IC50 (CCRF-CEM [6]) [nM] | IC50 (CCRF-CEM [9]) [nM] | IC50 (CCRF-CEM [11]) [nM] | IC50 (CCRF-CEM [13]) [nM] | IC50 (CCRF-CEM [16]) [nM] | IC50 (CCRF-CEM [17]) [nM] | IC50 (CCRF-CEM [18]) [nM] | IC50 (CCRF-CEM [21]) [nM] | IC50 (CCRF-CEM [25]) [nM] | IC50 (CCRF-CEM [28]) [nM] | also measured
COC(=O)c1cc(C(=CCCCC(=O)OC(C)C)c2cc(C)c(OC)c(C(=O)OC)c2)cc(C)c1OC | 60400 | Not Active | 4320 | – | – | – | – | – | – | – | – | – | – | – | –
COC(=O)c1cc(C(=CCCCS(C)(=O)=O)c2cc(Cl)c(OC)c(C(=O)OC)c2)cc(Cl)c1OC | – | Not Active | 14900 | – | – | – | – | – | – | – | – | – | – | – | –
CN/C(S)=N/CCC=C(c1cc(Cl)c(OC)c(C(=O)OC)c1)c1cc(Cl)c(OC)c(C(=O)OC)c1 | > 100000 | Not Active | 1360 | – | – | – | – | – | – | – | – | – | – | – | –
COC(=O)CCCC=C(c1cc(Cl)c(OC)c(C(=O)OC)c1)c1cc(Cl)c(OC)c(C(=O)OC)c1 | – | – | 31600 | 490 | 366 | 3300 | 469 | 600 | 1300 | > 20000 | 408 | 850 | 75 | > 20000 | IC50 [5]: 12000 nM; IC50 [7]: 800 nM; EC50 [8]: 13 nM; IC50 [10]: 600 nM; IC50 [12]: 100 nM; IC50 [14]: 750 nM; IC50 [15]: 1300 nM; IC50 [19]: 5400 nM; IC50 ([20]; Homo sapiens): 1300 nM; IC50 [22]: 180 nM; IC50 [23]: 410 nM; IC50 [24]: 12700 nM; IC50 [26]: 600 nM; IC50 [27]: 16900 nM
COC(=O)CCCC=C(c1cc(Br)c(OC)c(C(=O)OC)c1)c1cc(Br)c(OC)c(C(=O)OC)c1 | – | – | 13000 | 320 | 594 | 2000 | 284 | 350 | 1300 | 8300 | 84 | 400 | 32 | 9840 | IC50 ([5]; Homo sapiens): 16000 nM; IC50 [7]: 900 nM; EC50 [8]: 1.3 nM; IC50 [10]: 300 nM; IC50 [12]: 200 nM; IC50 [14]: 540 nM; IC50 [15]: 1000 nM; selectivity ratio [29]: 10000; IC50 [19]: 3600 nM; IC50 [20]: 1900 nM; IC50 [22]: 180 nM; IC50 [23]: 310 nM; IC50 [30]: 200 nM; IC50 ([24]; Homo sapiens): 5400 nM; IC50 (CCRF-CEM [31]): 460 nM; IC50 [26]: 400 nM; IC50 [27]: 48800 nM
Cc1ccnc2c1NC(=O)c1cccnc1N2C1CC1 [NEVIRAPINE] | – | – | – | 207 | 5 | 8300 | 61 | 1440 | 70 | 8270 | 180 | 29 | 8 | 1880 | IC50 (CCRF-CEM [31]): 222 nM
COC(=O)c1cc(C(=CCCNC(=O)OCC(C)C)c2cc(Cl)c(OC)c(C(=O)OC)c2)cc(Cl)c1OC | 65400 | Not Active | 17200 | – | – | – | – | – | – | – | – | – | – | – | –
CCNC(=O)NCCC=C(c1cc(Cl)c(OC)c(C(=O)OC)c1)c1cc(Cl)c(OC)c(C(=O)OC)c1 | > 100000 | Not Active | 14600 | – | – | – | – | – | – | – | – | – | – | – | –
